Results taken from paper PMC11865470 (Communications Biology, 2025).
Entries after “also recorded” stand apart in the source; their conditions may differ.

Experiments:
[1] = molecular target: T1, mouse Otop1 (mOtop1) channels (Mus musculus, UniProt Q80VM9); assay: whole-cell patch-clamp, "on-current" analysis of acid/alkali-evoked currents; type: cell-based
T1 sequence (Q80VM9 1-600): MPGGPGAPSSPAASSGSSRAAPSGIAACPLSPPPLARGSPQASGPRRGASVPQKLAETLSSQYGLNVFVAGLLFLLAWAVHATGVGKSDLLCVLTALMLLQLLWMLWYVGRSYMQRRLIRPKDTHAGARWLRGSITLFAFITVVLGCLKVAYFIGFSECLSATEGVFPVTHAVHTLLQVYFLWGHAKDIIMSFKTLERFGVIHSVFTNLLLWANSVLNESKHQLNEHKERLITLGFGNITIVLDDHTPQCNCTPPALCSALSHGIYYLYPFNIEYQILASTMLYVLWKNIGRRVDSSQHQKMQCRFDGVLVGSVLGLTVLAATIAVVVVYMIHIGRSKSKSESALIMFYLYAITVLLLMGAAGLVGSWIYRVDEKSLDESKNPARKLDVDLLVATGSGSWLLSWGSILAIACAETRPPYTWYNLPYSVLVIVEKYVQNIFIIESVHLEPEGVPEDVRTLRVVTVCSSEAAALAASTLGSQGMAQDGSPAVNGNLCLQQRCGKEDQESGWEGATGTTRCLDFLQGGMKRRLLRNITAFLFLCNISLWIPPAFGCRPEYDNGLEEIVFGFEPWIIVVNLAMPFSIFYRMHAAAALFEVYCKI

KV3.3 = molecular target: T2, KV3.3 (Mus musculus, UniProt Q63959); assay: whole-cell patch-clamp, off-target channel, 10 μM compound; type: cell-based; details: vs 0.1% DMSO
T2 sequence (Q63959 1-769): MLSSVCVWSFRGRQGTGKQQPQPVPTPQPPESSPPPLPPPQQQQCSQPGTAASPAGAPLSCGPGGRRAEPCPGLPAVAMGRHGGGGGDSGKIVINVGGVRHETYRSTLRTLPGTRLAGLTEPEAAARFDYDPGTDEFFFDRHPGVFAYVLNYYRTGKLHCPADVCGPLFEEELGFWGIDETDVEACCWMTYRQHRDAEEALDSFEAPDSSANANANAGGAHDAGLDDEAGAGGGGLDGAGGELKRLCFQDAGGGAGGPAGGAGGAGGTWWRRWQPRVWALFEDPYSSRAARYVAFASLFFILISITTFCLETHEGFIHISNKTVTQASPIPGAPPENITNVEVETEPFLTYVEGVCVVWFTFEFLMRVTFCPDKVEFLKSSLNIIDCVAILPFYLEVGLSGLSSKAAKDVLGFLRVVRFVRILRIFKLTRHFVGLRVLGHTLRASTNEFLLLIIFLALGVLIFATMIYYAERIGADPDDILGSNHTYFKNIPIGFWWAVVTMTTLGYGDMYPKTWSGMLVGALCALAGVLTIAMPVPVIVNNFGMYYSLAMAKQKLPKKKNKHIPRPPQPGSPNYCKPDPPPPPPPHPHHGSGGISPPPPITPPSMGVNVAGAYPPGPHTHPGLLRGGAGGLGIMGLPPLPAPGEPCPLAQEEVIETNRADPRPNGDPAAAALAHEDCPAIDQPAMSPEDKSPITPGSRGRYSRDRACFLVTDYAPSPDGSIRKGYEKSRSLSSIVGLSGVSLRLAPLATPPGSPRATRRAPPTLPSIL
Procedure, shortened: (§1)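 KV channels in transiently transfected HEK293T cells, whole-cell. Pipette (mM): 140 KCl, 2.5 MgCl2, 11 EGTA, 10 HEPES, pH 7.4. Bath (mM): 145 NaCl, 2.8 KCl, 2 CaCl2, 1 MgCl2, 10 glucose, 10 HEPES, pH 7.4. 0.1% DMSO bath applied, then 10 μM test compound. DMSO vs compound inhibition ratio compared by unpaired t-test, n = 5.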

CaV1.2 = CaV1.2 (Mus musculus, UniProt Q01815); assay: whole-cell patch-clamp, off-target channel, 10 μM compound; type: cell-based; details: for sensitivity of channel to compound: vs 0.1% DMSO
Procedure, shortened: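 CaV channels in transfected HEK293T cells, whole-cell. Pipette (mM): 120 CsMeSO3, 2 Mg-ATP, 11 EGTA, 10 HEPES, pH 7.4. Bath (mM): 138 NaCl, 5.6 KCl, 2.6 CaCl2, 20 TEA-Cl, 5 glucose, 5 HEPES, pH 7.4. 0.1% DMSO bath applied before 10 μM test compound. Inhibition ratios compared by unpaired t-test, n = 5.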

Kir4.1 = molecular target: T3, Kir4.1 (Homo sapiens, UniProt P78508); assay: whole-cell patch-clamp, off-target channel, 10 μM compound; type: cell-based; details: vs 0.1% DMSO
T3 sequence (P78508 1-379): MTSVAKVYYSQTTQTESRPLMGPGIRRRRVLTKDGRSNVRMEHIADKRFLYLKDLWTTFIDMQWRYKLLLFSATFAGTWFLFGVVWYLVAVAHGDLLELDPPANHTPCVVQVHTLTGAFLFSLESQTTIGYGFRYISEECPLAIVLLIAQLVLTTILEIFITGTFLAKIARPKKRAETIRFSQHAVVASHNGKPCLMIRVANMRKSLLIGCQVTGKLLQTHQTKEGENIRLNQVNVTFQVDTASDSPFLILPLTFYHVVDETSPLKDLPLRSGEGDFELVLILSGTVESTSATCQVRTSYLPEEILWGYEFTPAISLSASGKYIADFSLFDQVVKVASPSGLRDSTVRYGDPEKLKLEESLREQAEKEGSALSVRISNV
Procedure, shortened: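 Kir channels in transfected HEK293T cells, whole-cell. Pipette (mM): 135 KCl, 2 MgCl2, 10 HEPES, 1 EGTA, 4 Na2-ATP, pH 7.3. Bath (mM): 135 NaCl, 5 KCl, 1.5 CaCl2, 1 MgCl2, 10 HEPES, 10 glucose, pH 7.4. 0.1% DMSO bath applied before 10 μM test compound. Inhibition ratios compared by unpaired t-test, n = 5.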

KV2.1 = assay: whole-cell patch-clamp, off-target channel, 10 μM compound; type: cell-based, Mus musculus; details: for sensitivity of channel to compound: vs 0.1% DMSO
Procedure, shortened: as §1

[2] = EC50s, enhancing acid-evoked Otop1 currents, summary statement
[3] = apparent EC50, potentiation of mOtop1 currents, pH 5.5, on-current analysis, n = 5

Chain of CaV1.2 (Q01815 whole entry): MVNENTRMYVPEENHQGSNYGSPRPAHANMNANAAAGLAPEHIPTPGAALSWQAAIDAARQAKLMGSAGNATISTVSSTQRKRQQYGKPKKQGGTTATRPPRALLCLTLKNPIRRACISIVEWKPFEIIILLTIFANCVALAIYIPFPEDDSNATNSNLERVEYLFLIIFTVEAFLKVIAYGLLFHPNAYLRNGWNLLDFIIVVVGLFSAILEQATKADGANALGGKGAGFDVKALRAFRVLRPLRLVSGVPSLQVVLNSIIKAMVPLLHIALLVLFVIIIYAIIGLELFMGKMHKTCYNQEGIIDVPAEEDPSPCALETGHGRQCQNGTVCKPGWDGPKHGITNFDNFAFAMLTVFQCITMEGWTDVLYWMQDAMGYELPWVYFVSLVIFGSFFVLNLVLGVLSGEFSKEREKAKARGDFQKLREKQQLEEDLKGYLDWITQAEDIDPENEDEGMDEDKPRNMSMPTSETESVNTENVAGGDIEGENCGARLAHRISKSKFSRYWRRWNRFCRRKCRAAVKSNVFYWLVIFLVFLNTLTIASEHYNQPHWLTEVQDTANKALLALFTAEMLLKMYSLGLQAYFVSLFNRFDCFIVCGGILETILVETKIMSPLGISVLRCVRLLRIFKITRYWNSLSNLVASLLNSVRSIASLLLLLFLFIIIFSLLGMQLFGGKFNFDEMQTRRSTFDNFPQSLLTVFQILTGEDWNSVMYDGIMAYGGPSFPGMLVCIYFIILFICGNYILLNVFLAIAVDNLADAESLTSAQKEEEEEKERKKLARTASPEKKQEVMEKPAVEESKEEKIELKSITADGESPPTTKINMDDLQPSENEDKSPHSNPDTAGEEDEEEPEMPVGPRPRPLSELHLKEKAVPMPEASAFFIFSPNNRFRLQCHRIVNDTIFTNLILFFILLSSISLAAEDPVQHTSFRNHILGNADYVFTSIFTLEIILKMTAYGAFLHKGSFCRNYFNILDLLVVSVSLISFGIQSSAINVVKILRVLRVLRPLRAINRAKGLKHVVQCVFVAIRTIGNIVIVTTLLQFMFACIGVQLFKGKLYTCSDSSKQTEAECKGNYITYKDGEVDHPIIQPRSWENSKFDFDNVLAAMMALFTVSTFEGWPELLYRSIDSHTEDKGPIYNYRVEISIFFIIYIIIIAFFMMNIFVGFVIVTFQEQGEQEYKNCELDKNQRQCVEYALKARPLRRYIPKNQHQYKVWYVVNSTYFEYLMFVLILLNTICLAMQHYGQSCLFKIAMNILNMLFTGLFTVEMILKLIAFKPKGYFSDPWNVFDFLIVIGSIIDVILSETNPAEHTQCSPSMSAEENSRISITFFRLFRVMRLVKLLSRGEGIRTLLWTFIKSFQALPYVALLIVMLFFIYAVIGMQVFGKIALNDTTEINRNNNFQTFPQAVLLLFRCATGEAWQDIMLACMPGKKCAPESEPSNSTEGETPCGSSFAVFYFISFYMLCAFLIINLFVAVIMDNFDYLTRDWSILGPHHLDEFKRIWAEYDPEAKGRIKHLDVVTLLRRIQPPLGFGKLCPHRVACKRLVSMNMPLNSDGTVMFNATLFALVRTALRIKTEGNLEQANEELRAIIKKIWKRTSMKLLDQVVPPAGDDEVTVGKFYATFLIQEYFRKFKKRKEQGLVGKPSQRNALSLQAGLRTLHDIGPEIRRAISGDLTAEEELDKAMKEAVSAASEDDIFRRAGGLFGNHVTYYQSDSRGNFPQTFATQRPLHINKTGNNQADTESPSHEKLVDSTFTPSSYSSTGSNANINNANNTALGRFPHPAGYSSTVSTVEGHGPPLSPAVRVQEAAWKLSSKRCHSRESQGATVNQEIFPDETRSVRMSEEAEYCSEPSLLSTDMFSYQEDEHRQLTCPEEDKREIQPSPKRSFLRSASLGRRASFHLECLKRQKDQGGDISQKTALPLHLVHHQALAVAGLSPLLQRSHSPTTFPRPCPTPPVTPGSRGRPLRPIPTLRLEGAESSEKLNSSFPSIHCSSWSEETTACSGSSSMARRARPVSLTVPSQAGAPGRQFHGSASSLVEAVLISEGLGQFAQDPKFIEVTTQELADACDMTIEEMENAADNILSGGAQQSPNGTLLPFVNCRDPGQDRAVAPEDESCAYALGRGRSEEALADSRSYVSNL

SMILES: Cc1cc(NC(=O)c2ccc(Br)o2)ccc1NC(=O)c1ccco1 [B2FAMP, 5-Bromo-N-[4-(2-furoylamino)-3-methylphenyl]-2-furamide]
- direct activation of the Otop1 channel [1]: without directly activating
- effect on pH 3.5-activated mOtop1 currents ([1]; 10 μM): did not potentiate
- effect on pH 5.5-activated mOtop1 currents ([1]; 10 μM, pH 5.5): robust potentiation effects; also recorded: markedly potentiated; also recorded: potent potentiation effects
- EC50 [1, 2]: ~10 µM
- EC50 [1, 3]: 12.2 ± 3.4 µM
- sensitivity of channel to compound (KV3.3): completely resistant
- sensitivity of channel to compound (CaV1.2): completely resistant
- sensitivity of channel to compound (Kir4.1): completely resistant
- sensitivity of channel to compound (KV2.1): completely resistant

SMILES: CC(C)c1noc2ncc(C(=O)c3ccccc3O)cc12 [HIMOP, (2-hydroxyphenyl)-(3-propan-2-yl-5-isoxazolo[5,4-b]pyridinyl)methanone]
- direct activation of the Otop1 channel [1]: without directly activating
- effect on pH 3.5-activated mOtop1 currents ([1]; 10 μM): did not potentiate
- effect on pH 5.5-activated mOtop1 currents ([1]; 10 μM, pH 5.5): robust potentiation effects; also recorded: markedly potentiated; also recorded: potent potentiation effects
- EC50 [1, 2]: ~10 µM
- EC50 [1, 3]: 16.8 ± 6.5 µM
- sensitivity of channel to compound (KV3.3): completely resistant
- inhibition ratio (CaV1.2): 15.6%
- sensitivity of channel to compound (Kir4.1): completely resistant
- sensitivity of channel to compound (KV2.1): completely resistant

SMILES: Cc1ccc(C(=O)Nc2ccc3ccccc3c2)o1 [MFaN, 5-methyl-N-2-naphthyl-2-furamide]
- direct activation of the Otop1 channel [1]: without directly activating
- effect on mOtop1 activity at alkaline or neutral pH ([1]; 10 μM, alkaline and neutral pH): did not affect
- effect on pH 4.5-6.0 acid-activated mOtop1 currents ([1]; 10 μM, compared to the pH 3.5 group, Fig 1E): potently potentiated
- effect on pH 3.5-activated mOtop1 currents ([1]; 10 μM): no detectable effect
- effect on pH 5.5-activated mOtop1 currents ([1]; 10 μM, pH 5.5): robust potentiation effects; also recorded: potent potentiation effects
- EC50 ([1]; EC50, potentiation of mOtop1 currents, pH 6.0, on-current analysis, n = 5): 8.9 ± 4.7 µM
- EC50 [1, 2]: ~10 µM
- EC50 [1, 3]: 10.3 ± 2.6 µM
- sensitivity of channel to compound (KV3.3): completely resistant
- sensitivity of channel to compound (CaV1.2): completely resistant
- sensitivity of channel to compound (Kir4.1): completely resistant
- inhibition ratio (KV2.1): 20.0%
